Assay outcomes deposited in PubChem BioAssay by several laboratories.
A3G deaminase: blocks human APOBEC3G single-stranded DNA deamination; Q9HC16; recombinant A3G, ssDNA deamination FAM/TAMRA fluorescence; inhibition, % at 20 µM; actives 0.28% (n = 330,000); AID 493012;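 active means inhibition of at least 40% at 20 µM, with no more than 30% in the related APOBEC3A deaminase screen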;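 further: plate controls were DMSO wells with A3G for no effect and wells lacking A3G enzyme for full effect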
Target sequence (Q9HC16 whole entry, looked up): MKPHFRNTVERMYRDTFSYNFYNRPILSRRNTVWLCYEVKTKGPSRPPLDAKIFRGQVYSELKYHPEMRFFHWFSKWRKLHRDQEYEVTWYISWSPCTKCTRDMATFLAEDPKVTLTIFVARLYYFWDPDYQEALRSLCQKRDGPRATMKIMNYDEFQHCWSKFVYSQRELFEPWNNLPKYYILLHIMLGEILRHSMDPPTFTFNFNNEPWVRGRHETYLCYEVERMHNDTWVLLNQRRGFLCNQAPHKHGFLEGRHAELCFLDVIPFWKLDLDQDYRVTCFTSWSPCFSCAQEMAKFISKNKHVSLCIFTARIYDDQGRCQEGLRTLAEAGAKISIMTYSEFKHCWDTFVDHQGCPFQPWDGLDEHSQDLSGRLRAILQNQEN
APOBEC3A inh: inhibitors of human APOBEC3A DNA deaminase; P31941; recombinant A3A, FAM/TAMRA ssDNA deamination fluorescence; inhibition, % at 20 µM; actives 0.41% (n = 330,000);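 active means at least 40% inhibition at 20 µM here, with at most 30% in a related deaminase screen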;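 further: plate controls were A3A with DMSO for no effect and wells lacking A3A enzyme for full effect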
SUMO Mot1 rescue: SUMOylation pathway inhibition by Mot1-301 growth rescue; S. cerevisiae Mot1-301 growth rescue, ATP luminescence, 38.5C; percent above DMSO median, 100 means doubled; growth rescue, % at 18.8 µM; actives 1% (n = 320,000); AID 2716;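 active means every valid replicate shows activation above 250% relative to neutral control wells; inactive means the rest, any valid replicate at or below 250%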;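 further: OY570 slx delta 5 strain wells were the positive control but not used for scaling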
Statin myotox sup: suppression of simvastatin myotoxicity; rescue of ATP level, % at 7.49 µM; actives 0.78% (n = 330,000); C2C12 myotubes + simvastatin, ATP luminescence, 48 h; scaled: DMSO 0, geranylgeraniol control 100;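 active means mean ATP rescue above about 67%, or every replicate alone reaching that limit, limit read from the data, passing the limit was not always enough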;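 further: myotubes were challenged with 10 µM simvastatin during compound exposure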
ASAP1 inh: ASAP1 ArfGAP inhibition; Q9ULH1; ASAP1-stimulated ARF1 GTP hydrolysis, GDP FP detection; inhibition, % at 16.5 µM; actives 0.19% (n = 360,000); in the data active means inhibition above about 25%;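 further: 0% = vehicle with enzyme and substrate and 100% = no enzyme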
ARFGAP1 inhibitor: inhibits rat ARF GTPase activating protein 1. Q62848. Arfgap1-stimulated ARF1 GTP hydrolysis, GDP FP detection. inhibition, % at 16.5 µM. actives 0.26% (n = 360,000);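 active means inhibition above a per-plate limit, mean inhibition of low control wells plus 3 SD, cut at about 25% in these data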;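 further: 0% = DMSO wells with enzyme and 100% = wells lacking Arfgap1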
Target sequence (Q62848 1-136 limits assumed): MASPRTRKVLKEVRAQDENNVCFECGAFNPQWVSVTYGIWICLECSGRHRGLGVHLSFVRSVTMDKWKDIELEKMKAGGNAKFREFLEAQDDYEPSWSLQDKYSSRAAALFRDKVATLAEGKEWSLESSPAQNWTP
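Material: rat Arfgap1 catalytic domain, aa 1-136; also added: human ARF1(Δ1-17)-GTP substrate; compound dosing: one concentration, 16.5 µM, DMSO 1.26%; incubation: GTP hydrolysis reaction 2 h at 25 °C; measured by: Tracer-displacement fluorescence polarization with EDTA stop, 620/688 nm; evaluation: % inhibition from polarization; repeats: one replicate per compound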
Active calls of the source: *. Rows were chosen to be rich in hits. Some 2.1% of all compounds tested hit in one or more screens of this group.

Screening CC(C)(C)OC(=O)N1Cc2cc3ccccc3nc2C1 returned ASAP1 inh 5.3 and ARFGAP1 inhibitor -9.2.
O=[N+]([O-])c1cccc(C2NCC(c3ccccc3Cl)c3c2[nH]c2ccccc32)c1 (stereo not given) was read as A3G deaminase -7.2, APOBEC3A inh 0.3, SUMO Mot1 rescue 564.1*, ASAP1 inh -1.1 and ARFGAP1 inhibitor 15.2.
COc1ccc(C#Cc2cnc3c(c2)C(=O)N([C@@H](C)CO)C[C@@H](C)[C@H](CN(C)C(=O)Nc2cccc(OC)c2)O3)cc1 was read as Statin myotox sup 112.0*.
C[C@H]1CN([C@@H](C)CO)C(=O)c2cc(NS(=O)(=O)c3ccc(F)cc3)ccc2O[C@@H]1CN(C)S(=O)(=O)c1cccs1 was read as Statin myotox sup 81.1*.
CC(C)c1ccc(N=c2c([N+](=O)[O-])nn(-c3ccc4c(c3)OCCO4)n2O)cc1 was read as A3G deaminase -5.3, APOBEC3A inh -2.5, SUMO Mot1 rescue 12.1, Statin myotox sup 1.1, ASAP1 inh 2.6 and ARFGAP1 inhibitor 3.0.
Screening O=C(C[C@H]1CC[C@@H]2[C@H](COC[C@@H](O)CN2S(=O)(=O)c2cccc(Cl)c2)O1)NC1CCC1 returned Statin myotox sup 15.7.
Nc1cc(S(=O)(=O)c2ccc(N3CCCCC3)c(N)c2)ccc1N1CCCCC1 was read as ASAP1 inh 4.9 and ARFGAP1 inhibitor -4.1.
COc1ccccc1Nc1ncnc2nc[nH]c12 was read as A3G deaminase -0.9, APOBEC3A inh 2.1, SUMO Mot1 rescue 7.6, ASAP1 inh -5.3 and ARFGAP1 inhibitor 9.9.
Screening O=C(CN1C2=NCCCN2c2ccccc21)c1ccc(Br)s1 returned A3G deaminase -4.0, APOBEC3A inh -6.6, SUMO Mot1 rescue -6.4, Statin myotox sup 114.6*, ASAP1 inh 0.2 and ARFGAP1 inhibitor 2.1.
CCOC(=O)c1c(C)[nH]c(C)c1C(=O)CSc1nc2ccccc2n1CC was read as A3G deaminase -8.5, APOBEC3A inh -3.6, SUMO Mot1 rescue 0.3, ASAP1 inh 2.8 and ARFGAP1 inhibitor -2.2.
`C[C@@H]1CCCCO[C@H](CN(C)S(=O)(=O)c2ccc(Cl)cc2)[C@H](C)CN([C@H](C)CO)C(=O)c2cc(N(C)C)ccc2O1` gave Statin myotox sup -25.9.
Cc1nc(N2CCN(c3ccccc3)CC2)[nH]c(=O)c1CCC(C)C was read as A3G deaminase -5.1, APOBEC3A inh -2.9, SUMO Mot1 rescue 13.7, Statin myotox sup 86.4*, ASAP1 inh -5.7 and ARFGAP1 inhibitor -1.1.
`C[C@@H]1CN([C@@H](C)CO)S(=O)(=O)c2ccc(-c3ccccc3F)cc2O[C@H]1CN(C)Cc1ccncc1` gave Statin myotox sup -72.6.
Screening Cc1ccc(C2CC(c3cccs3)=NN2C(=O)c2ccc(Br)o2)cc1 (stereo not given) returned A3G deaminase -7.2, APOBEC3A inh -4.1, SUMO Mot1 rescue 33.8, Statin myotox sup 93.0*, ASAP1 inh 1.4 and ARFGAP1 inhibitor 0.1.
CCCNC(=O)C[C@@H]1CC[C@H]2[C@H](COc3ccc(NC(=O)C4CCOCC4)cc3C(=O)N2C)O1 was read as Statin myotox sup 5.0.
Screening CN(C)c1ccc2c(c1)[C@@H]1C[C@H](CC(=O)NCC3CC3)O[C@@H](CO)[C@@H]1O2 returned Statin myotox sup -3.5.
For CCSc1nc2sc3c(c2c(=O)n1-c1ccc(OC)cc1)CCN(C)C3 the results were A3G deaminase -5.1, APOBEC3A inh -6.1, SUMO Mot1 rescue 2.8, Statin myotox sup 100.7*, ASAP1 inh 4.2 and ARFGAP1 inhibitor -2.1.
Screening COc1ccc(S(=O)(=O)Nc2cccc3c2O[C@@H](CN(C)CC2CC2)[C@@H](C)CN([C@H](C)CO)C3=O)cc1 returned Statin myotox sup -6.6.
`O=C(Cc1ccccc1)NCC(=O)N/N=C/c1ccc([N+](=O)[O-])s1` gave A3G deaminase -10.0, APOBEC3A inh -2.8, SUMO Mot1 rescue -19.6, Statin myotox sup 163.1*, ASAP1 inh 3.6 and ARFGAP1 inhibitor -2.8.
`COc1ccc(S(=O)(=O)Nc2ccc3c(c2)CC(=O)N([C@H](C)CO)C[C@@H](C)[C@@H](CN(C)Cc2ccc(C(=O)O)cc2)O3)cc1` gave Statin myotox sup 16.7.
Screening Cc1ccc(N2CC(C(=O)Nc3ccc(N(C)C)cc3)CC2=O)cc1C (stereo not given) returned A3G deaminase -14.6, APOBEC3A inh -4.8, SUMO Mot1 rescue 319.4, Statin myotox sup 147.7*, ASAP1 inh 10.7 and ARFGAP1 inhibitor 0.5.
COc1ccc(S(=O)(=O)Nc2ccc3c(c2)CC(=O)N([C@@H](C)CO)C[C@H](C)[C@@H](CN(C)Cc2ccc(Cl)c(Cl)c2)O3)cc1 was read as Statin myotox sup 122.2*.
`C=CCn1c(COc2cccc(C)c2)nnc1SCC(=O)c1c(N)n(C)c(=O)n(C)c1=O` gave Statin myotox sup -1.4, ASAP1 inh 15.8 and ARFGAP1 inhibitor 0.3.
`Cc1cccc(N2CCN(c3cc(C)nc4nnnn34)CC2C)c1` (stereo not given) gave A3G deaminase -4.9, APOBEC3A inh -5.7, SUMO Mot1 rescue 3.4, ASAP1 inh 15.7 and ARFGAP1 inhibitor 6.5.
`Cc1ccc(S(=O)(=O)N(C)C[C@@H]2Oc3ncc(C#Cc4cccc(F)c4)cc3C(=O)N([C@H](C)CO)C[C@@H]2C)cc1` gave Statin myotox sup 99.9*.
`O=C1OCCC1Sc1nnc(-c2ccc3c(c2)OCO3)n1-c1ccccc1` (stereo not given) gave A3G deaminase -0.1, APOBEC3A inh 1.8, SUMO Mot1 rescue 339.6*, Statin myotox sup 5.3, ASAP1 inh -1.6 and ARFGAP1 inhibitor 6.6.
`C[C@@H]1CN([C@H](C)CO)C(=O)Cc2cc(NC(=O)CCCCCC(=O)Nc3ccccc3N)ccc2O[C@H]1CN(C)Cc1ccc(Oc2ccccc2)cc1` gave Statin myotox sup 104.1*.
N#CC1=C2SCN(c3ccccc3)CN2C(=O)CC1c1ccccc1Cl (stereo not given) was read as A3G deaminase 56.8*, APOBEC3A inh -1.3, SUMO Mot1 rescue 7.0, Statin myotox sup -9.9, ASAP1 inh 8.8 and ARFGAP1 inhibitor -7.0.
O=C(N/N=C/c1coc2ccccc2c1=O)c1ccccc1 was read as A3G deaminase -13.8, APOBEC3A inh 0.6, SUMO Mot1 rescue 1.8, Statin myotox sup 2.4, ASAP1 inh -4.5 and ARFGAP1 inhibitor -10.7.
